According to ChEMBL document CHEMBL4732199, “Potent and orally bioavailable CDK8 inhibitors: Design, synthesis, structure-activity relationship analysis and biological evaluation” (Eur J Med Chem, 2021):
pKi: −log10 of the molar value.

What was measured:
MDA-MB-453 = experiment: Growth inhibition human MDA-MB-453 cells after 72 hrs by resazurin or MTT assay; format: functional
Summary of the method: (§1)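 Tumour cell lines kept in RPMI-1640, DMEM or MEM with 10% FBS at 37 °C, 5% CO2, mycoplasma-free. Exposure lasted 72 h. Viability was read by MTT for adherent solid-tumour lines and by resazurin for suspension leukaemia lines. GI50 came from nonlinear regression, given as mean ± standard deviation of at least two replicates unless stated otherwise.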

[1] = Growth inhibition human PL-21 cells after 72 hrs by resazurin or MTT assay; format: functional, PL21; summary of the method: as §1
KG-1a = experiment: Growth inhibition human KG-1a cells after 72 hrs by resazurin or MTT assay; format: functional; summary of the method: as §1
[2] = Toxicity in BALB/c mouse assessed as pathological alterations in lung at 70 mg/kg, po administered once daily for 7 days and measured on day 15; format: organism-based; settings: in vivo, 168 h, time 7 day
COLO 205 = experiment: Growth inhibition human COLO 205 cells after 72 hrs by resazurin or MTT assay; format: functional; summary of the method: as §1
[3] = Half life in Sprague-Dawley rat at 20 mg/kg, po measured up to 24 hrs by LC-MS/MS analysis; format: ADME, organism-based; settings: in vivo
[4] = target: Protein kinase C theta type (Homo sapiens, UniProt Q04759); experiment: Inhibition of human full length PKCtheta using histone H1 as substrate incubated for 40 mins in presence of [gamma-33P]-ATP by scintillation counting method
Summary of the method: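 IC50 measured in a contracted radiometric kinase assay with ATP at the experimentally determined Km(ATP) of each kinase. Apparent Ki was derived by Cheng-Prusoff: Ki = IC50/(1+[ATP]/Km(ATP)).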

[5] = target: Glycogen synthase kinase-3 alpha (Homo sapiens, UniProt P49840); experiment: Inhibition of human GSKalpha S449A mutant (2 to 3nd residues) using YRRAAVPPSPSLSRHSSPHQS(p) EDEEE as substrate incubated for 40 mins in presence of [gamma-33P]-ATP by scintillation counting method
Summary of the method: (§2)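 Outsourced radioisotope (HotSpot) kinase assay run by a contract lab, with ATP at the kinase's Km(ATP). The IC50 was converted to an apparent Ki by the Cheng-Prusoff equation, Ki = IC50/(1+[ATP]/Km(ATP)), using the experimentally determined Km(ATP).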

PANC-1 = experiment: Growth inhibition human PANC-1 cells after 72 hrs by resazurin or MTT assay; format: functional; summary of the method: as §1
A2780 = experiment: Growth inhibition human A2780 cells after 72 hrs by resazurin or MTT assay; format: functional; summary of the method: as §1
[6] = Growth inhibition human WI38 cells after 72 hrs by resazurin or MTT assay; format: cell-based; settings: WI-38 cells
[7] = Toxicity in BALB/c mouse assessed as macrophages at 70 mg/kg, po administered once daily for 7 days and measured on day 15 by flow cytometric analysis; format: organism-based; settings: in vivo, 168 h, time 7 day
[8] = target: Glycogen synthase kinase-3 beta (Homo sapiens, UniProt P49841); experiment: Inhibition of human GSKbeta H350L mutant (2 to 3nd residues) using YRRAAVPPSPSLSRHSSPHQS(p) EDEEE as substrate incubated for 40 mins in presence of [gamma-33P]-ATP by scintillation counting method; summary of the method: as §2
[9] = Toxicity in BALB/c mouse assessed as infiltration of inflammatory cells at 70 mg/kg, po administered once daily for 7 days and measured on day 15; format: organism-based; settings: in vivo, 168 h, time 7 day
[10] = Toxicity in BALB/c mouse assessed as destruction of vessel walls at 70 mg/kg, po administered once daily for 7 days and measured on day 15; format: organism-based; settings: in vivo, 168 h, time 7 day
[11] = Clearance in Sprague-Dawley rat at 5 mg/kg, iv measured up to 24 hrs by LC-MS/MS analysis; format: ADME, organism-based; settings: in vivo
CDK8/Cyclin C = CDK8/Cyclin C (Homo sapiens, UniProt P49336); experiment: Inhibition of CDK8/cyclin C (unknown origin) using RBER-IRStide as substrate incubated for 60 mins in presence of [gamma33P]ATP by scintillation counting method; format: protein-complex assay
HCT-116 = experiment: Growth inhibition human HCT-116 cells after 72 hrs by resazurin or MTT assay; format: functional; summary of the method: as §1
U-937 = experiment: Growth inhibition human U-937 cells after 72 hrs by resazurin or MTT assay; format: functional; summary of the method: as §1
[12] = Toxicity in BALB/c mouse assessed as increase in number of alveolar macrophages at 70 mg/kg, po administered once daily for 7 days and measured on day 15; format: organism-based; settings: in vivo, 168 h, time 7 day
[13] = Half life in Sprague-Dawley rat at 5 mg/kg, iv measured up to 24 hrs by LC-MS/MS analysis; format: ADME, organism-based; settings: in vivo
Kasumi 1 = experiment: Growth inhibition human Kasumi-1 cells after 72 hrs by resazurin or MTT assay; format: functional; summary of the method: as §1
MOLM-13 = experiment: Growth inhibition human MOLM-13 cells after 72 hrs by resazurin or MTT assay; format: functional; summary of the method: as §1
HT-29 = experiment: Growth inhibition human HT-29 cells after 72 hrs by resazurin or MTT assay; format: functional; summary of the method: as §1
[14] = Toxicity in BALB/c mouse assessed as increase in CD3-T cells at 70 mg/kg, po administered once daily for 7 days and measured on day 15 by flow cytometric analysis; format: organism-based; settings: in vivo, 168 h, time 7 day
[15] = Toxicity in BALB/c mouse assessed as neutrophils at 70 mg/kg, po administered once daily for 7 days and measured on day 15 by flow cytometric analysis; format: organism-based; settings: in vivo, 168 h, time 7 day
[16] = Toxicity in BALB/c mouse assessed as B cells at 70 mg/kg, po administered once daily for 7 days and measured on day 15 by flow cytometric analysis; format: organism-based; settings: in vivo, 168 h, time 7 day
[17] = Toxicity in BALB/c mouse assessed as pathological alterations in left femora at 70 mg/kg, po administered once daily for 7 days and measured on day 15; format: organism-based; settings: in vivo, 168 h, time 7 day
[18] = Toxicity in BALB/c mouse assessed as dendritic cells at 70 mg/kg, po administered once daily for 7 days and measured on day 15 by flow cytometric analysis; format: organism-based; settings: in vivo, 168 h, time 7 day
[19] = Oral bioavailability in Sprague-Dawley rat at 20 mg/kg measured up to 24 hrs by LC-MS/MS analysis; format: ADME, organism-based; settings: in vivo
[20] = AUC in Sprague-Dawley rat at 20 mg/kg, po measured up to 24 hrs by LC-MS/MS analysis; format: ADME, organism-based; parameters: route oral, dose 20 mg/kg, time <=24; settings: in vivo
MV4-11 = experiment: Growth inhibition of human MV4-11 cells after 72 hrs by resazurin staining based assay; format: functional
Summary of the method: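 MV4-11 leukaemia cells grown in medium with 10% FBS at 37 °C, 5% CO2. Growth was read by a 72-h resazurin viability assay. GI50 was obtained by nonlinear regression and reported as mean ± standard deviation of at least two replicates.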

NB-4 = experiment: Growth inhibition human NB4 cells after 72 hrs by resazurin or MTT assay; format: functional; summary of the method: as §1
MCF7 = experiment: Growth inhibition human MCF7 cells after 72 hrs by resazurin or MTT assay; format: functional; summary of the method: as §1
[21] = Tmax in Sprague-Dawley rat at 5 mg/kg, iv measured up to 24 hrs by LC-MS/MS analysis; format: ADME, organism-based; settings: in vivo
[22] = Volume of distribution at steady state in Sprague-Dawley rat at 5 mg/kg, iv measured up to 24 hrs by LC-MS/MS analysis; format: ADME, organism-based; settings: in vivo, read-out: Vdss
[23] = Toxicity in BALB/c mouse assessed as monocytes at 70 mg/kg, po administered once daily for 7 days and measured on day 15 by flow cytometric analysis; format: organism-based; settings: in vivo, 168 h, time 7 day

Sequence of CDK8/Cyclin C (P49336 whole entry): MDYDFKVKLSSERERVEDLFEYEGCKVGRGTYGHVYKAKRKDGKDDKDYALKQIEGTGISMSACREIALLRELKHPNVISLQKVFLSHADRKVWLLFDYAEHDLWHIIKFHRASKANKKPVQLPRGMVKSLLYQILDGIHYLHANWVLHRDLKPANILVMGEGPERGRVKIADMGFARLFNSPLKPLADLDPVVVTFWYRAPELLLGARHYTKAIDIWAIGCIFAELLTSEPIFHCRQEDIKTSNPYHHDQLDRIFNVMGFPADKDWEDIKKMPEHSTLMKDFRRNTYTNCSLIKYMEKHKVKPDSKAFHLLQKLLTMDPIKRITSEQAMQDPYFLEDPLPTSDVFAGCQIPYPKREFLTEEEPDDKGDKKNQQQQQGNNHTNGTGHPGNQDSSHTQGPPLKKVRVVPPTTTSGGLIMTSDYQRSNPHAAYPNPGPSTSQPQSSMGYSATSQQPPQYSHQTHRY
Sequence of CDK8/Cyclin C (P24863 whole entry, further chain): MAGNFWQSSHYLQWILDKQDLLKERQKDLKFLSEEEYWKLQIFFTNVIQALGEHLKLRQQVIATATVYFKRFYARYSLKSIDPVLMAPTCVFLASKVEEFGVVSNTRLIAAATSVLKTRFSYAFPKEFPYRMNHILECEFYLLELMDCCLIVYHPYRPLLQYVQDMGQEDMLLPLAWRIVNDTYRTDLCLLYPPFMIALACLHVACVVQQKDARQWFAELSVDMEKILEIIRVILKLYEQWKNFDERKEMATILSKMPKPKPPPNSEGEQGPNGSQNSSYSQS
Sequence of Glycogen synthase kinase-3 alpha (P49840 whole entry): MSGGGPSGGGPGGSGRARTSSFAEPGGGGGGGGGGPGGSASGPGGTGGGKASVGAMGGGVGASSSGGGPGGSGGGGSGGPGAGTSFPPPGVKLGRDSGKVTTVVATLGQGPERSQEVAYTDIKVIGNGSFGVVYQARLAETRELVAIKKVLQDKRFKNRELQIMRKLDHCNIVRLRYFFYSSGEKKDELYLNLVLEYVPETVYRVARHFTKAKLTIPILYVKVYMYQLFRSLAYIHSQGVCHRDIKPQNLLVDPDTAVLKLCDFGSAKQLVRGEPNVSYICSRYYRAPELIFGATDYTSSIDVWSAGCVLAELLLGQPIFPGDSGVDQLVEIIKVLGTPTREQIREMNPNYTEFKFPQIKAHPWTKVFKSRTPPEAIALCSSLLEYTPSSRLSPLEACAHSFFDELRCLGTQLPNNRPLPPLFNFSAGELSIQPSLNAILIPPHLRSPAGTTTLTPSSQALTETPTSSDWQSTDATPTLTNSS
Sequence of Glycogen synthase kinase-3 beta (P49841 whole entry): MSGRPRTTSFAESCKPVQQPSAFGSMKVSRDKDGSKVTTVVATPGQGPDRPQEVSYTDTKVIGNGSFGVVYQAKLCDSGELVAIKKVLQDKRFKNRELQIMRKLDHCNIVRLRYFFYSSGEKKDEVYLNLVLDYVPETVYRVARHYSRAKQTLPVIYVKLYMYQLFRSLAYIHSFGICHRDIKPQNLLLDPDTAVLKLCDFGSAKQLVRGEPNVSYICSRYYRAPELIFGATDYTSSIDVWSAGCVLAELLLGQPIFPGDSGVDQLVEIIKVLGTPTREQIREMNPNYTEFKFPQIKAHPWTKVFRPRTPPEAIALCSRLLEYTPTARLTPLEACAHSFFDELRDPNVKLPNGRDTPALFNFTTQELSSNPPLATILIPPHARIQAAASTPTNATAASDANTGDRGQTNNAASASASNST
Sequence of Protein kinase C theta type (Q04759 whole entry): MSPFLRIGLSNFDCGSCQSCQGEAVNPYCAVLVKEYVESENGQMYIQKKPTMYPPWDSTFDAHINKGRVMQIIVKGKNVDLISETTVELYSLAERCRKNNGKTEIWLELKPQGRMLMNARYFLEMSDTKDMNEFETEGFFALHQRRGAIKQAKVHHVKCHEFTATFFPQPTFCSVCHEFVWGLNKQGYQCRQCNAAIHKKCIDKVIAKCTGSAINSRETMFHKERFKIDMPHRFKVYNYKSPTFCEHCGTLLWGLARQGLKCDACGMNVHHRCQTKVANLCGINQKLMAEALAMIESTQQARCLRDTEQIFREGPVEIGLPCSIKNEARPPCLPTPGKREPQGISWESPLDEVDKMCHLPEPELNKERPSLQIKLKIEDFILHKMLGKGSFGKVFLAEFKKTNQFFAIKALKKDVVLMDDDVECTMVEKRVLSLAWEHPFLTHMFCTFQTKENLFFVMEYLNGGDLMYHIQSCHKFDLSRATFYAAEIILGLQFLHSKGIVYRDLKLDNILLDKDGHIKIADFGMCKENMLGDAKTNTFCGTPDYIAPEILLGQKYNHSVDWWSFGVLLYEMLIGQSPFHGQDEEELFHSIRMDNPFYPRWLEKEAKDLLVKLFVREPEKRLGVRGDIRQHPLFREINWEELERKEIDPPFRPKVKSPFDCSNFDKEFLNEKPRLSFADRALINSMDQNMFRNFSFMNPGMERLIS

## Cn1cc(-c2ccc(-c3cncc(Cl)c3N3CCC4(CCNC4=O)CC3)cc2)cn1
MDA-MB-453
  GI50: 43.1 µM
[1]
  GI50: 13.8 µM
KG-1a
  GI50: 32.71 µM
[2]
  Activity: Toxic
COLO 205
  GI50: 37.7 µM
[3]
  half-life: 254 min
[4]
  pKi: 7.21
[5]
  pKi: 6.64
PANC-1
  GI50: 0.55 µM
A2780
  GI50: 35.9 µM
[6]
  GI50 at 72 h: > 50 µM
[7]
  Activity: Non-Toxic
[8]
  pKi: 6.46
[9]
  Activity: Toxic
[10]
  Activity: Toxic
[11]
  clearance: 1.2 L/h/kg
CDK8/Cyclin C
  pKi: 8.05
HCT-116
  GI50: 46.2 µM
U-937
  GI50: 22.4 µM
[12]
  Activity: Toxic
[13]
  half-life: 64.8 min
Kasumi 1
  GI50: 37 µM
MOLM-13
  GI50: 2.8 µM
HT-29
  GI50: 48.6 µM
[14]
  Activity: Toxic
[15]
  Activity: Non-Toxic
[16]
  Activity: Non-Toxic
[17]
  Activity: Toxic
[18]
  Activity: Non-Toxic
[19]
  bioavailability: 41%
[20]
  AUC at 24 h: 17.5 µM·h
MV4-11
  GI50: 0.03 µM
NB-4
  GI50: > 50 µM
MCF7
  GI50: > 50 µM
[21]
  Tmax: 4.2 min
[22]
  Vd: 1.38 L/kg
[23]
  Activity: Non-Toxic

## O=C1NCCC12CCN(c1c(Cl)cncc1-c1cc3ccccc3o1)CC2
MDA-MB-453
  GI50: 23.3 µM
[1]
  GI50: 25.4 µM
KG-1a
  GI50: 19.55 µM
[2]
  Activity: Non-Toxic
COLO 205
  GI50: > 50 µM
[3]
  half-life: 134 min
[4]
  pKi: 6.96
[5]
  pKi: 7.89
PANC-1
  GI50: > 50 µM
A2780
  GI50: 21.4 µM
[6]
  GI50 at 72 h: 48.1 µM
[7]
  Activity: Non-Toxic
[8]
  pKi: 8.40
[9]
  Activity: Non-Toxic
[10]
  Activity: Non-Toxic
[11]
  clearance: 1.39 L/h/kg
CDK8/Cyclin C
  pKi: 7.85
HCT-116
  GI50: 40.6 µM
U-937
  GI50: 1.36 µM
[12]
  Activity: Non-Toxic
[13]
  half-life: 54 min
Kasumi 1
  GI50: > 50 µM
MOLM-13
  GI50: 6.18 µM
HT-29
  GI50: 44.2 µM
[14]
  Activity: Toxic
[15]
  Activity: Non-Toxic
[16]
  Activity: Non-Toxic
[17]
  Activity: Non-Toxic
[18]
  Activity: Non-Toxic
[19]
  bioavailability: 38%
[20]
  AUC at 24 h: 14.6 µM·h
MV4-11
  GI50: 0.36 µM
NB-4
  GI50: 40.8 µM
MCF7
  GI50: > 50 µM
[21]
  Tmax: 2.4 min
[22]
  Vd: 1.11 L/kg
[23]
  Activity: Non-Toxic
